Assay outcomes: PubChem BioAssay, The Scripps Research Institute Molecular Screening Center
Hits are enriched below; roughly 2.2% of the tested compounds scored in any of these assays.
TDP2 inh = TDP2 (human) inhibition, absorbance primary screen; AID 720702; O95551; actives 0.34% (n = 370,000); inhibition, % at 12.8 µM; recombinant TDP2, T5PNP hydrolysis, p-nitrophenol absorbance 415 nm;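 active = inhibition above the mean of all tested compounds plus 3 SD, set per campaign, cut at about 25% in these data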;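 also: 0% = DMSO with enzyme and 100% = buffer with substrate but no TDP2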
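System – recombinant human TDP2 · Quantity – TDP2 enzyme at 120 nM final · Doses – single concentration, 12.8 µM nominal, with 1% DMSO · Incubation – 2 h at 37 °C · Measured by – epi absorbance of p-nitrophenol freed from T5PNP by hydrolysis · Read-out – % inhibition relative to enzyme-containing and enzyme-free wells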
SIAE inh = blocks human sialic acid acetylesterase; AID 1053197; Q9HAT2; actives 0.69% (n = 370,000); inhibition, % at 9.66 µM; SIAE FP-Rh probe binding, fluorescence polarization;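 active = inhibition above a cutoff: mean of compounds within the control limits plus 3 SD of those, cut at about 17% in these data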;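 also: 0% = plate median of compound wells and 100% = probe without SIAE protein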
LEDGF integ inh = blocks HIV-1 LEDGF/p75-dependent DNA integration. TR-FRET IN-LEDGF/p75 DNA integration, Eu/Cy5. inhibition, % at 3.7 µM. actives 0.64% (n = 370,000). AID 743269;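 active = inhibition above the screen-wide mean plus 3 SD, cut at about 13% in these data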;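 also: signal is the Cy5 over europium emission ratio at 671 and 618 nm; 0% = plate median of compound wells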
HTRA1 inhibitor = inhibitors of human serine peptidase HTRA1; Q92743; recombinant HTRA1, FP-rhodamine activity-based probe, fluorescence polarization; inhibition, % at 5.96 µM; actives 0.5% (n = 340,000); in the data active = inhibition above about 36%;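 also: 0% = enzyme with DMSO and 100% = wells lacking enzyme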
mABHD4 FP = ABHD4 (mouse) inhibition, primary FP screen | AID 720543 | inhibition, % at 8.92 µM | actives 0.54% (n = 370,000) | Q8VD66 | purified mABHD4, FP-Rh probe fluorescence polarization;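 active = inhibition exceeding the mean over every tested compound plus 3 SD, cut at about 30% in these data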;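 also: 0% = plate median of compound wells and 100% = S159A mutant with DMSO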
Target sequence (Q8VD66 whole entry, looked up): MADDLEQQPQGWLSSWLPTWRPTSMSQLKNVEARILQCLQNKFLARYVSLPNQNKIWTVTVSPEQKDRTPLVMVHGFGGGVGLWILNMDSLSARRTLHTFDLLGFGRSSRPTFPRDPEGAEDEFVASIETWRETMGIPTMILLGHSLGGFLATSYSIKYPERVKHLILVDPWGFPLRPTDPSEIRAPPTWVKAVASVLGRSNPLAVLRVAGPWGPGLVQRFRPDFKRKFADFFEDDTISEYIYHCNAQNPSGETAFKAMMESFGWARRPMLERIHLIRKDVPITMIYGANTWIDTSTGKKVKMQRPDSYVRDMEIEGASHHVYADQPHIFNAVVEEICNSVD
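Assay system: mouse ABHD4 enzyme, wild type / Also added: fluorescent activity-based probe FP-Rh / Doses: single nominal dose of 8.92 µM, 0.89% DMSO final / Timing: 45 min compound pre-incubation plus 60 min probe step, 25 °C / Signal: FP readout, ex 525 nm / em 598 nm / Control set: S159A mutant/DMSO as 100%, compound-well median as 0%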
TCR-CD3 inh = inhibitors of human TCR-CD3 interaction | TAMRA-labeled TCR probe fluorescence, biochemical | inhibition, % at 9.4 µM | actives 0.37% (n = 360,000) | AID 651800; in the data active = inhibition above about 19%;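 also: recombinant mutant TCR 2C K166C tagged with TAMRA read by polarization; 0% = receptor in buffer alone and 100% = receptor with positive control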
Numbers without * were called inactive; . = no result given.

SMILES	TDP2 inh	SIAE inh	LEDGF integ inh	HTRA1 inhibitor	mABHD4 FP	TCR-CD3 inh
Cc1ccc(S(=O)(=O)/N=C2/C=C(C3C(=O)CC(C)(C)CC3=O)C(=O)c3ccccc32)cc1	51*	5	40*	-5	15	0
COc1ccc(OC)c(CN2C(=O)c3ccnn3CC2(C)c2nnnn2C2CCCC2)c1 (configuration not stated)	7	2	0	.	4	.
COCCOC(=O)c1[nH]c2c(c1C)C(=O)CC(c1ccco1)C2 (configuration not stated)	8	17	16*	1	16	14
O=S(=O)(c1ccc(Br)cc1)c1nc(-c2ccccc2)oc1NCCN1CCOCC1	-1	0	-6	-3	0	12
CCNc1ccc(Br)cc(C(=O)/C=C/c2c(Cl)cccc2Cl)c1=O	.	.	.	58*	.	.
O=C(c1ccco1)[C@@H]1[C@@H]2C(=O)N(c3ccccc3)C(=O)[C@@H]2C2c3ccccc3C=CN21 (some centres not stated)	43*	-2	12	-11	7	3
CN(/N=C/c1ccccc1Cl)c1ncc(Cl)cc1C(F)(F)F	-4	-2	0	3	-2	-3
CCCCCN1CCCCC(NC(=O)c2cccc(F)c2)C1=O (configuration not stated)	6	0	-1	.	0	.
O=C(Nc1cccs1)Nc1ccc(Br)cc1F	-4	20*	-3	-12	6	6
CC(=O)Nc1cccc(/C(C)=N/Nc2nc3ccccc3s2)c1	-7	2	3	-11	12	3
O=C1N=C(N2CCCC2C(=O)O)S/C1=C\c1ccco1 (configuration not stated)	10	11	27*	.	13	6
O=[N+]([O-])c1ccccc1/C=C/C=N/Nc1ccc(S(=O)(=O)Nc2ccc(Cl)cc2)cc1[N+](=O)[O-]	-10	43*	0	3	14	-1
C(=Nc1ccc(Nc2ccccc2)cc1)c1ccc2ccccc2c1	.	.	.	73*	.	.
O=c1oc2ccc(Cl)cc2nc1/C=C(\O)c1cccs1	-18	5	4	3	32*	10
Cn1ccc2c(N3CCCC3)cc3c(c21)C1CCC3C1 (configuration not stated)	1	7	5	.	4	-5
O=S(=O)(Nc1cc(Sc2cccc3cccnc23)c(O)c2ccccc12)c1ccc(F)cc1	24	10	24*	.	38*	-3
COc1ccc(-n2c(CN3CCC(C(N)=O)CC3)nc3ccc([N+](=O)[O-])cc3c2=O)c(OC)c1	-4	3	23*	3	2	1
Cc1cc(C(=O)COC(=O)c2cccnc2Cl)c(C)n1C	2	-1	35*	5	-4	-1
COc1ccc(CNS(=O)(=O)c2cc(Br)ccc2Br)c(OC)c1	-13	-6	2	.	-11	-8
Cc1ccc(CNc2ccc3c(c2)OCO3)cc1	.	.	.	49*	.	.
COC(=O)C(N)Cc1ccc(O)c(O)c1 (configuration not stated)	3	5	4	4	20	8
N[C@H](C(=O)N[C@@H](Cc1ccccc1)C(=O)N1CCC2CCN(S(=O)(=O)c3ccccc3)CC21)c1ccccc1 (some centres not stated)	10	2	0	.	1	.
CC(C)C(C(=O)O)N1C(=O)/C(=C/C=C/c2ccco2)SC1=S (configuration not stated)	.	.	.	31	.	.
CCC[C@@H](CN1CCC[C@H]1CN1C(N)=NC[C@@H]1Cc1ccccc1)N1C[C@@H](Cc2ccccc2)N(CCc2ccc(Cl)c(Cl)c2)C1=N	4	11	1	-5	34*	-3
COc1ccc(CN2CCC(CNC(=O)NC3CCCC3)CC2)cc1	10	3	-2	.	5	.
SMILES	TDP2 inh	SIAE inh	LEDGF integ inh	HTRA1 inhibitor	mABHD4 FP	TCR-CD3 inh
O=c1c(O)c(-c2ccc(O)cc2)oc2cc(O)cc(O)c12	-22	21*	3	2	10	-6
C=C(NC(=O)C(=C)NC(=O)c1csc(C2=NC3c4csc(n4)C4NC(=O)c5csc(n5)C(C(C)(O)C(C)O)NC(=O)C5CSC(=N5)/C(=C/C)NC(=O)C(C(C)O)NC(=O)c5csc(n5)C3(CC2)NC(=O)C(C)NC(=O)C(=C)NC(=O)C(=C)NC(=O)C(C(C)C)NC2C=Cc3c(C(C)O)cc(nc3C2O)C(=O)OC4C)n1)C(N)=O (configuration not stated)	5	-75	32*	-64	-84	-1
O=C(O)CSc1cc(NS(=O)(=O)c2ccc(Cl)cc2)c2ccccc2c1O	63*	10	13	23	39*	7
COCCNC(=O)C1(C)CCCN(Cc2ccc(C)c3ccccc23)C1 (configuration not stated)	-2	-1	2	.	-8	-5
COc1ccc(CN2C[C@H](COCc3ccccc3)Oc3cccc(N4CCCC4)c3S2(=O)=O)cc1	1	2	3	.	-1	0
COCCCNC(=O)C[C@H]1C[C@@]2(C(=O)OC)C(=C[C@H](C(C)C)O[C@@H]2C2CC2)N(Cc2ccccc2)C1=O	4	-1	-5	.	2	4
Oc1ccc2ccccc2c1CNc1ccc2ccccc2c1	-2	8	0	24	40*	8
CC1(C)c2ssc(=S)c2-c2ccccc2N1C(=O)c1ccco1	2	22*	3	5	-7	-1
C/C(=N\Nc1nc2ccccc2c(=O)n1O)c1ccco1	-18	3	13	17	11	20*
CCOC(=O)c1[nH]c2c(c1C)C(=O)CC(c1ccco1)C2 (configuration not stated)	2	3	6	-8	18	3
COc1ccc2cc(-c3cn(C(=O)N(c4ccccc4)c4ccccc4)nn3)ccc2c1	-8	-3	3	.	-10	.
CCCCn1c(NC(=O)c2ccco2)c(S(=O)(=O)c2ccc(C)cc2)c2nc3ccccc3nc21	21	-9	10	-36	-7	-3
Cc1ccc(S(=O)(=O)/N=C2\C=C(NS(=O)(=O)c3ccccc3)C(=O)c3ccccc32)cc1	18	-6	16*	-2	27	-1
